By IC50 is commonly meant the concentration at which inhibition is half-maximal. By EC50 is commonly meant the concentration needed to bring the measured effect to its halfway point. A word on the CC50: it is the concentration that lowers cell viability or growth by half. The low end stands for harm at low concentration, the high end for better tolerance by the cells. What is called clearance is the volume of plasma or blood freed of the substance per unit of time. Low values mean a low capacity for elimination, high ones a high capacity for elimination. Usually bioavailability stands for the share of a dose that reaches the circulation, judged against a reference dose that is usually intravenous. A higher bioavailability goes with good availability. A word on the Vd: it is a proportionality between amount in the body and measured concentration, not a real space. High values mean extensive tissue distribution, low ones confinement near the circulation. By half-life is commonly meant the time needed for the level to fall by half in the phase considered. A high value points to slow loss.

Experimental findings from ChEMBL document CHEMBL2029282, “Synthesis and characterization of 2'-C-Me branched C-nucleosides as HCV polymerase inhibitors” (Bioorg Med Chem Lett, 2012) are described below.

Molecules are shown by their SMILES. Some results are limits rather than exact numbers.

Series [1] has as its system Hepatitis C virus. Nature of the series: Inhibition of HCV genotype 1b NS5B after 90 mins. On the set-up: species or system Hepatitis C virus subtype 1b. The conditions noted are these: 1.5 h.
Series [2] deals with Hepatitis C virus. In words: Antiviral activity against HCV genotype 1b infected in human HuH7 cells assessed as cytoprotection after 24 hrs. Format: functional, organism-based, Hepacivirus hominis. The conditions noted are these: Huh-7, 24 h.
A further series deals with adenosine deaminase. Nature of the series: Stability of the compound assessed as compound remaining at 10 uM after 60 mins in presence of bovine adenosine deaminase. Format: ADME. The conditions noted are these: cattle, read-out: Stability. The method in brief: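 Nucleosides (10 µM) were incubated at 37 °C with 0.0125 U/mL bovine adenosine deaminase in 0.01 M potassium phosphate pH 6.0 and sampled over 1 h. Reactions were quenched with ice-cold methanol containing 0.2% formic acid. Nucleoside was quantified by LC with triple-quadrupole MS in positive-ion MRM mode, and percent remaining taken at 60 min. Values are the mean of 2 independent experiments in duplicate.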

Series [3] is described as follows: Cytotoxicity against human HuH7 cells after 24 hrs by MTS assay. Format: cell-based, Huh-7. For orientation: Tetrazolium assays rely on reduction of a dye to a coloured formazan, in cell work by metabolically active cells.
In series [4] the test system is Rattus norvegicus. In words: Prodrug activation in Sprague-Dawley rat liver assessed as compound triphosphate form at 5 mg/kg, po after […]. Also noted: dose 5 mg/kg, route oral. Format: organism-based. The conditions noted are these: in vivo. In a few lines: (§1)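 Groups of 12 Golden Syrian hamsters or Sprague–Dawley rats were dosed orally with nucleoside in water. Doses were 20 or 10 mg/kg in hamsters and 2 or 5 mg/kg in rats. Livers were harvested under isoflurane at 1, 4, 8 and 12 h and snap-frozen. Homogenate supernatant was dried, reconstituted in 1 mM ammonium phosphate pH 7.0, and triphosphate measured by LC/MS/MS, with endogenous ATP checked for stability. Values are mean±SD from 3 livers per time point.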

Series [5] is described as follows: Plasma clearance in beagle dog at 0.5 mg/kg, iv after 24 hrs by LC-MS/MS analysis. The class given is ADME, organism-based, Canis lupus familiaris. Also noted: dose 0.5 mg/kg, route intravenous. The method in brief:
(§2)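 Groups of 3 non-naive male beagle dogs received one dose as a solution in 5/5/5/85 ethanol/[…]/polyethylene glycol/50 mM aqueous citrate buffer (pH 3.3). Dosing was either 0.5 mg/kg by IV infusion or 1 mg/kg orally. EDTA-K3 plasma was sampled over 24 h, precipitated with acetonitrile (60% final), dried, reconstituted in 20% acetonitrile, and analysed by LC/MS/MS in positive-ion MRM mode.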

Series [6] is described as follows: Oral bioavailability in beagle dog at 1 mg/kg. Format: ADME, organism-based, Canis lupus familiaris. The conditions noted are these: in vivo. In a few lines: as §2
Another series relates to Hepatocyte. In words: Prodrug activation in primary human hepatocytes assessed as compound triphosphate form at 10 uM after 1 hr. Format: cell-based. In a few lines:
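Primary human hepatocytes from two donors were grown confluent (0.88×10^6 cells/well) in Williams E medium with supplement. Cells were exposed to compound (10 µM) for 1 h, then drug-free medium for 23 h, and sampled during and after exposure. Cells were extracted in 70% methanol, dried, and resuspended in 1 mM ammonium phosphate pH 8.5. Triphosphate was quantified by LC/MS/MS. Two independent experiments were run in duplicate.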

In series [7] the test system is Syrian golden hamster. In words: Prodrug activation in Golden Syrian hamster liver assessed as compound triphosphate form at 10 mg/kg, po […]. The class given is organism-based, Mesocricetus auratus. Also noted: dose 10 mg/kg, route oral. The conditions noted are these: in vivo. The method in brief:
as §1

Series [8] in a line: Volume of distribution in beagle dog at 0.5 mg/kg, iv after 24 hrs by LC-MS/MS analysis. Also noted: dose 0.5 mg/kg, route intravenous. The conditions noted are these: in vivo. Format: ADME, organism-based, Canis lupus familiaris. In a few lines: as §2
The nature of series [9]: Elimination half life in beagle dog plasma at 0.5 mg/kg, iv after 24 hrs by LC-MS/MS analysis. Format: ADME, organism-based, Canis lupus familiaris. Also noted: dose 0.5 mg/kg, route intravenous. In a few lines:
as §2

The nature of series [10]: Oral bioavailability in Sprague-Dawley rat. Format: ADME, organism-based. The conditions noted are these: in vivo.
The next series concerns Huh-7. In words: Prodrug activation in human HuH7 cells assessed as compound triphosphate form at 10 uM after 24 hrs. The conditions noted are these: huh-7, 24 h.
Series [11] in a line: Plasma clearance in rat. Format: ADME, organism-based.
For series [12], the system named is Rattus norvegicus. In words: Prodrug activation in Sprague-Dawley rat liver assessed as compound triphosphate form at 2 mg/kg, po after 4 to 24 hrs. The class given is organism-based. The conditions noted are these: in vivo. Also noted: dose 2 mg/kg, route oral.
Series [13] has as its system Syrian golden hamster. In words: Prodrug activation in Golden Syrian hamster liver assessed as compound triphosphate form at 20 mg/kg, po after 4 to 24 hrs. Format: organism-based, Mesocricetus auratus. Also noted: dose 20 mg/kg, route oral. The conditions noted are these: in vivo.

In the case of `C[C@@]1(O)[C@H](O)[C@@H](CO)O[C@H]1c1cnc2c(N)ncnn12`, half-maximal inhibition in the series on Hepatitis C virus [1] (IC50) required 2.1 µM. The EC50 in the series with Hepatitis C virus [2] stood at 1.28 µM. For the same compound, the remaining at 1 h, 10 µM with adenosine deaminase was determined as 55%. Besides, the CC50 at 24 h in series [3] is > 89 µM.

In the case of `C[C@@]1(O)[C@H](O)[C@@H](CO)O[C@H]1c1ccc2c(N)ncnn12`, in the series with Hepatitis C virus [1], the IC50 turned out to be 0.31 µM. Besides, the Drug metabolism entry with Rattus norvegicus [4] is “Active”; in the series with Hepatocyte, “Active”; in the series on Syrian golden hamster [7], “Active”; in the series with Huh-7 it was “Not Active”. This compound gave a clearance in series [5] of 6.67 mL/min/kg. The bioavailability in series [6] stood at 70%; in [10], 50%. Besides, in the series with Hepatitis C virus [2], the EC50 was determined as 1.98 µM. In addition, the Vd in series [8] worked out at 1.66 L/kg. Further, in series [9], the half-life is > 7 h. The remaining at 1 h, 10 µM in the series with adenosine deaminase was found to be 100%. The same compound yielded a CC50 at 24 h in [3] of 85 µM.

As to `C[C@@]1(O)[C@H](O)[C@@H](CO)O[C@H]1c1cnc2c(=O)[nH]c(N)nn12`, the IC50 with Hepatitis C virus [1] was 0.19 µM. For the same compound, the EC50 with Hepatitis C virus [2] is > 89 µM. Besides, the CC50 at 24 h in series [3] is > 89 µM.

`C[C@@]1(O)[C@H](O)[C@@H](CO)O[C@H]1c1c[nH]c(N)nc1=O` displayed an IC50 in the series on Hepatitis C virus [1] of 13.4 µM. Moreover, the EC50 with Hepatitis C virus [2] is > 89 µM. Further, in series [3], the CC50 at 24 h was > 89 µM.

In the series on Hepatitis C virus [1], `C[C@@]1(O)[C@H](O)[C@@H](CO)O[C@H]1n1ccc(=O)[nH]c1=O` showed an IC50 of 1.32 µM. In the series with Hepatitis C virus [2], the EC50 is 15.2 µM. Further, the CC50 at 24 h in series [3] is > 89 µM.

On to `C[C@@]1(O)[C@H](O)[C@@H](CO)O[C@H]1c1c[nH]c(=O)[nH]c1=O`, for which inhibition in the series on Hepatitis C virus [1] was half-maximal at 13.4 µM (IC50). In the series with Hepatitis C virus [2], the EC50 is > 89 µM. Also, the CC50 at 24 h in series [3] was > 89 µM.

On to `CC(C)(C)C(=O)SCCOP(=O)(OCCSC(=O)C(C)(C)C)OC[C@H]1O[C@@H](n2cnc3c(=O)[nH]c(N)nc32)[C@](C)(O)[C@@H]1O`, for which, in the series on Hepatitis C virus [2], the EC50 stood at 0.05 µM.

As for `CC(C)(C)C(=O)SCCOP(=O)(OCCSC(=O)C(C)(C)C)OC[C@H]1O[C@@H](c2cnc3c(=O)[nH]c(N)nn23)[C@](C)(O)[C@@H]1O`, the EC50 with Hepatitis C virus [2] stood at 9.54 µM.

The compound `C[C@@]1(O)[C@H](O)[C@@H](CO)O[C@H]1n1ccc(N)nc1=O` came in with an IC50 in the series with Hepatitis C virus [1] of 0.73 µM. In addition, the EC50 with Hepatitis C virus [2] came to 4.07 µM. In addition, the CC50 at 24 h in series [3] is > 89 µM.

For the compound `C[C@@]1(O)[C@H](O)[C@@H](CO)O[C@H]1n1cnc2c(N)ncnc21`, in the series with Hepatitis C virus [1], the IC50 amounted to 6.83 µM. Moreover, the concentration giving a half-maximal response (EC50) with Hepatitis C virus [2] stood at 0.35 µM. The clearance in series [11] is > 200 mL/min/kg. In the series on adenosine deaminase, the remaining at 1 h, 10 µM worked out at 94%. In addition, the CC50 at 24 h in series [3] turned out to be 66 µM.

Regarding `C[C@@]1(O)[C@H](O)[C@@H](CO)O[C@H]1n1cnc2c(=O)[nH]c(N)nc21` [2'-B-METHYL-GUANOSINE], inhibition in the series with Hepatitis C virus [1] was half-maximal at 0.25 µM (IC50). In the series on Hepatitis C virus [2], the EC50 is 3.25 µM. For the same compound, the CC50 at 24 h in series [3] was > 89 µM.

The compound `C[C@@]1(O)[C@H](O)[C@@H](CO)O[C@H]1n1ccc2c(N)ncnc21` [BETA-2'-C-METHYL-7-DEAZA-ADENOSINE] showed an IC50 in the series with Hepatitis C virus [1] of 0.3 µM. Moreover, the Drug metabolism result with Rattus norvegicus [12] and with Syrian golden hamster [13] was “Active” each time. Moreover, the EC50 with Hepatitis C virus [2] came out at 0.08 µM. Also, the remaining at 1 h, 10 µM with adenosine deaminase was determined as 98%. Moreover, in series [3], the CC50 at 24 h is > 89 µM.
